pIC50: −log10 of the molar value.
Experiments:
[1] = test system: Plasmodium falciparum; experiment: Antimalarial activity against Plasmodium falciparum NF54 infected in human erythrocytes assessed as reduction in [3H]hypoxanthine incorporation preincubated for 48 hrs followed by [3H]hypoxanthine addition measured after 24 hrs by liquid scintillation counting; type: functional, organism-based
Summary of the method: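 Chloroquine-sensitive P. falciparum NF54 was tested in a modified [3H]hypoxanthine incorporation assay. Test compounds were run up to 20 μM, and fusidic acid was tested above that. Chloroquine, artesunate and fusidic acid served as positive controls. Compound purity was ≥95%. IC50 is the mean of at least 2 independent experiments.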

[2] = test system: CHO; experiment: Cytotoxicity against CHO cells by MTT assay; type: cell-based; conditions: Cricetulus griseus
Summary of the method: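 Mammalian Chinese hamster ovary (CHO) cell line, with emetine as the positive control. Test samples were of ≥95% purity. Cytotoxicity is reported as IC50.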

[3] = Selectivity index, ratio of IC50 for CHO cells to IC50 for Plasmodium falciparum NF54 infected in human erythrocytes; type: toxicity, cell-based; conditions: Chinese hamster, read-out: Ratio IC50
Summary of the method: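 SI was calculated as the IC50 against Chinese hamster ovary (CHO) cells divided by the IC50 against P. falciparum NF54. The NF54 value came from the [3H]hypoxanthine incorporation assay. Emetine was the positive control for CHO cytotoxicity.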

Structure (SMILES) | pIC50 [1] | pIC50 [2] | selectivity ratio [3]
CC(=O)[C@@]12O[C@@H]1C[C@H]1[C@H]3CC=C4[C@@H](CC[C@@H](O)C4(C)C)[C@]3(C)C(=O)C[C@@]12C | < 4.70 |  | 
COC(=O)CC[C@@H](C)[C@H]1CC[C@@H]2[C@H]3[C@H](OC(C)=O)C[C@H]4C[C@H](OC(C)=O)CC[C@]4(C)[C@H]3C[C@H](OC(C)=O)[C@@]21C | 5.46 | 3.85 | 40.9
CC(=O)O[C@H]1CC[C@@]2(C)C(=CC[C@@H]3[C@H]4CCC[C@@]4(C)CC[C@H]32)C1 | < 4.70 |  | 
CC(=O)O[C@H]1CC[C@]2(C)[C@H]3CC[C@@]4(C)[C@H](CC[C@@H]4[C@H](C)CCCC(C)C)[C@@H]3C[C@@H](O)[C@]2(O)C1 | < 4.70 |  | 
CC(=O)O[C@H]1CC[C@@H]2[C@H]3CC[C@@]4(O)[C@H](CCC[C@@H]4O)[C@H]3CC[C@]12C | < 4.70 |  | 
CC(C)CCC[C@@H](C)[C@H]1CC[C@@H]2[C@@H]3C[C@H](O)[C@]4(O)C(=O)CCC[C@]4(C)[C@H]3CC[C@@]21C | < 4.70 |  | 
CC[C@H]1CC[C@@]2(C)[C@H]3C[C@H]4O[C@@]45[C@@H](CC[C@@H](O)C5(C)C)[C@@H]3C(=O)C[C@@]12C | < 4.70 |  | 
CC(=O)O[C@H]1C[C@@H](O)[C@]2(O)CC[C@@H]3[C@H]4CC[C@H]([C@H](C)CCCC(C)C)[C@@]4(C)CC[C@@H]3[C@@]2(C)C1 | 4.88 |  | 
CC(=O)OC[C@@]12C(=O)C[C@@]3(C)[C@H](C(C)=O)CC[C@@]3(C)[C@@H]1C[C@H]1O[C@@]13[C@H]2CC[C@@H](OC(C)=O)C3(C)C | < 4.70 |  | 
COc1ccc2c(c1)CC[C@@H]1[C@@H]2CC[C@]2(C)C3(CC[C@@]12C=O)SCCS3 | < 4.70 |  | 
CC(=O)O[C@H]1C[C@@H]2[C@H]3CC[C@H]([C@H](C)CCCC(C)C)[C@@]3(C)CC[C@@H]2[C@@]2(C)CCC[C@@H](O)[C@]12O | < 4.70 |  | 
CC(=O)O[C@@H]1CC[C@]2(C)[C@H]3CC[C@@]4(C)[C@@H]([C@@H](C)CCCC(C)C)CC[C@H]4[C@@H]3CC[C@@]2(O)[C@@H]1O | < 4.70 |  | 
CC(=O)O[C@H]1C(=O)C[C@@H]2C(=CC[C@H]3[C@@]2(C)C(=O)C[C@]2(C)C(C(C)=O)=CC[C@@]32C)C1(C)C | 4.70 |  | 
C[C@@H]1CC[C@@]2(OC1)O[C@H]1C[C@H]3[C@@H]4CC[C@H]5C[C@@H](O)CC[C@]5(C)C4=CC(=O)[C@]3(C)[C@H]1[C@@H]2C | < 4.70 |  | 
CC(=O)O[C@H]1CC[C@@H]2[C@@H]3C[C@H](OC(C)=O)[C@@]45O[C@@H]4CCC[C@]5(C)[C@H]3CC[C@]12C | < 4.70 |  | 
CC(=O)O[C@@H]1C[C@@]2(C)[C@@H]3CC=C4[C@@H](CC(=O)C4(C)C)[C@]3(C)C(=O)C[C@]2(C)[C@H]1C(C)=O | < 4.70 |  | 
CC(=O)O[C@H]1CC[C@@H]2[C@H]3C[C@@H](O)[C@@]4(O)CCCC[C@H]4[C@@H]3CC[C@]12C | < 4.70 |  | 
COc1ccc2c(c1)CC[C@@H]1[C@H]3[C@H](OCc4ccccc4)CC4(OCCO4)[C@H]3CC[C@@H]21 | 5.15 |  | 
COc1ccc2c(c1)CC[C@H]1[C@@H]2CC[C@@]2(C)[C@]13C=C[C@@]2(C(C)=O)[C@@H](S(=O)(=O)c1ccccc1)C3 | < 4.70 |  | 
CC(=O)OC(C)(C)/C=C/C(=O)[C@](C)(O)[C@H]1[C@@H](O)C[C@@]2(C)[C@@H]3CC=C4[C@@H](CC[C@H](O)C4(C)C)[C@]3(CO)C(=O)C[C@]12C | 5.75 | 5.07 | 4.83
CC1(C)CCC[C@H]2[C@]3(C)CC[C@]4(C)CCC[C@H]4[C@H]3C[C@@H](O)[C@@]21O | 4.80 |  | 
CC(=O)O[C@@H]1C[C@H]2[C@@](C)(C(=O)C[C@]3(C)[C@@H](C(C)=O)CC[C@@]23C)[C@@H]2CCC(=O)C(C)(C)[C@@]12O | < 4.70 |  | 
CC(=O)OC(C)(C)/C=C/C(=O)[C@](C)(O)[C@H]1[C@H](O)C[C@@]2(C)[C@@H]3CC=C4[C@@H](C[C@H](O)C(=O)C4(C)C)[C@]3(C)C(=O)C[C@]12C | 5.86 | 5.70 | 1.43
C[C@H]1[C@H](OC(=O)CCC(=O)O)O[C@@H]2O[C@@]3(C)CC[C@H]4[C@H](C)CC[C@@H]1[C@@]24OO3 [ARTESUNATE] | 8.40 |  | 
C[C@H](CCC(=O)O)[C@H]1CC[C@H]2[C@@H]3[C@H](O)C[C@@H]4C[C@H](O)CC[C@]4(C)[C@H]3C[C@H](O)[C@]12C [CHOLIC ACID] | < 4.70 |  | 
CC(=O)OC(C)(C)/C=C/C(=O)[C@](C)(O)[C@H]1[C@H](O)C[C@@]2(C)[C@@H]3CC=C4[C@@H](C[C@H](O)C(=O)C4(C)C)[C@]3(CO)C(=O)C[C@]12C [CUCURBITACIN A] | 5.53 | 4.26 | 18.9
C[C@@H]1CC[C@@]2(OC1)O[C@H]1C[C@H]3[C@@H]4CC=C5C[C@@H](O)CC[C@]5(C)[C@H]4CC[C@]3(C)[C@H]1[C@@H]2C [DISOGENIN] | < 4.70 |  | 
CC(=O)O[C@H]1C[C@@]2(C)[C@@H](C[C@@H](O)[C@H]3[C@@]4(C)CC[C@@H](O)[C@@H](C)[C@@H]4CC[C@@]32C)/C1=C(\CCC=C(C)C)C(=O)O [FUSIDIC ACID] |  | 3.71 | 

Source: ChEMBL document CHEMBL4261504, “Identification of steroid-like natural products as antiplasmodial agents by 2D and 3D similarity-based virtual screening” (Medchemcomm, 2017)
